Results taken from article PMC7429283 (ACS combinatorial science, 2020).

Legend:
NTMT1 [1] = molecular target: T1, NTMT1 (Homo sapiens, UniProt Q9BV86); assay: SAHH-coupled ThioGlo3 fluorescence assay, 1536-well; format: biochemical; details: IC50, Epigenetic Library qHTS, 1 nM to 57 μM
T1 sequence (Q9BV86 1-222): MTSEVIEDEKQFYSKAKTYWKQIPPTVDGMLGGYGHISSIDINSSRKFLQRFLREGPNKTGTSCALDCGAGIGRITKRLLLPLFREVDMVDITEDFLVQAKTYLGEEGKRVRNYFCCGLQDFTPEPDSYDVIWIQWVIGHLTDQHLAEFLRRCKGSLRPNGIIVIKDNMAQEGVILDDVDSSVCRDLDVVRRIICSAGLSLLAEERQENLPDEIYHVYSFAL
In short: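 Final mix of His-NTMT1 125 nM, SAHH 10 μM, SAM 100 μM and ThioGlo3 15 μM in 25 mM Tris pH 7.5, 10 mM KCl, 0.01% Triton X-100. Test compounds were pin-transferred in qHTS dilution series, then SPKRIA peptide was added to 1 μM final (4 μL). Incubation was 30 min, read at Ex 340/Em 450. Fluorescence change from the initial read was normalized plate-wise to DMSO and Ac-RCC1-10 controls.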

NTMT1 [2] = molecular target: T1, NTMT1; assay: MALDI-MS methylation inhibition assay; format: biochemical; details: data not shown
NTMT1 [3] = molecular target: T1, NTMT1; assay: MTase-Glo luminescence assay, 1536-well; format: biochemical; details: IC50, Epigenetic Library qHTS, 1 nM to 57 μM
In short: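 His-tagged NTMT1 was expressed with IPTG induction at 15 °C overnight and purified on Ni-NTA. It was used at 125 nM final with 100 μM SAM in 4 μL wells. Optimized SAHH-ThioGlo3 conditions served as the starting point, with kit reagents at recommended concentrations. SAH was converted to ADP and read by luminescence. Data were normalized plate-wise to DMSO and Ac-RCC1-10 controls, then fitted to concentration-response curves.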

[4] = molecular target: cyclin-dependent kinase 1 (CDK1)/cyclin B; details: cited from earlier work
NTMT1 [5] = details: cited from earlier work
dopamine receptors = details: cited from earlier work

| Compound | inhibition in MS testing (NTMT1 [2]) | Km (NTMT1 [5]) [µM] | further results |
| --- | --- | --- | --- |
| [N-]=[N+]=Nc1nc2c(N)ncnc2n1[C@@H]1O[C@H](CO)[C@@H](O)[C@H]1O [8-Azidoadenosine] | no inhibition | – | IC50 (NTMT1 [1]): 17.1 to 24.3 µM; IC50 (NTMT1 [3]): 17.1 to 24.3 µM |
| CCn1cnc2c(Nc3cccc(Cl)c3)nc(N[C@@H]3CCCC[C@@H]3N)nc21 [CGP 74514A] | – | – | IC50 [4]: 0.031 µM |
| APKRQSPLPP | – | 2 | – |
| N[C@@H]1CCc2cc(O)c(O)cc2C1 [6,7-ADTN] | – | – | IC50 (dopamine receptors): 0.0017 µM |
| GPKRIA | – | 0.5 | – |
| COc1cc2nc(N3CCCC3)nc(NC3CC3)c2cc1OC [NCGC00249822] | no inhibition | – | – |
